Assay results as given in article PMC5587398 (Journal of pharmaceutical and biomedical analysis, 2017).

What was measured:
[1] = Pharmacokinetic study in mice after single oral dose; type: in vivo, male C57BL/6 mice
How it was run: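 Male C57BL/6 mice (~30 g; 12 total, n=4 per time point) got a single 30 mg/kg gavage, 10 mL/kg, in 20 mM citric buffer (pH~3). K2EDTA blood was drawn at 0.167–24 hr and the plasma stored at -80°C. Plasma was precipitated with ACN/MeOH 7/3 containing deuterated IS, then run on HILIC amide +ESI SRM (0.01–25 µM calibration). Non-compartmental parameters were taken from mean concentrations per time point.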

[2] = Pharmacokinetic study in rats after single oral dose; type: in vivo, male Sprague-Dawley rats; settings: plasma
How it was run: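 Male Sprague-Dawley rats (~300 g, n=4) got a single 30 mg/kg oral gavage, 10 mL/kg, in 20 mM citric buffer (pH~3). K2EDTA blood was drawn at 0.167, 0.5, 1, 2, 3, 5, 7 and 24 hr, and plasma was stored at -80°C. Analysis used IS-containing ACN/MeOH precipitation and HILIC-UPLC-MS/MS. Non-compartmental analysis used linear-trapezoidal AUC; t1/2 = 0.693/λ, with λ from ≥3 terminal points.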

[3] = male, C57BL/6, mouse, plasma, po, 30 mg/kg
[4] = male, Sprague-Dawley, rat, po, 30 mg/kg

NC1=NCCN1CC(=O)O [cyclocreatine, 1-Carboxymethyl-2-iminoimidazolidine]
half-life ([1]; male, C57BL/6 (mice), Sprague-Dawley (rats), mouse, plasma, po, 30 mg/kg): 7 to 8 h | AUC(0-inf) [1, 3]: 84100 ng·h/mL | Cmax [1, 3]: 5620 ng/mL | Tmax [1, 3]: 5 h | absorption after PO administration ([1]; rodents (mice and rats), PO administration, summary statement): well absorbed | t(1/2) ([2]; male SD rats (n=4), 30 mg/kg PO single dose, mean ± SD): 7.9 ± 0.9 h | AUC(0-inf) [2, 4]: 91700 ± 18000 ng·h/mL | Cmax [2, 4]: 13300 ± 2600 ng/mL | Tmax [2, 4]: 0.58 ± 0.48 h
